Laboratory results reported in ChEMBL document CHEMBL1938372, “Design and synthesis of conformationally constrained inhibitors of non-nucleoside reverse transcriptase” (J Med Chem, 2011).
pKi: −log10 of the molar value. Values after ≈ are worked out from the molar mass of the structure shown. Active and inactive are the calls of the source. The rule behind the calls is not given here.

What was measured:
[1] = target: Human immunodeficiency virus type 1 reverse transcriptase (Human immunodeficiency virus 1, UniProt Q72547, K103N); experiment: Inhibition of Human immunodeficiency virus reverse transcriptase K103N mutant by SPA assay
Procedure, shortened: (§1)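 Recombinant HIV-1 RT polymerase scintillation proximity assay run with mutant enzyme, reported as Ki (nM). Values are geometric means of at least two determinations, each within 2-fold of the mean; SEM is given where there were ≥3 determinations.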

[2] = Plasma clearance in Sprague-Dawley rat at 10 mg/kg, po and 2 mg/kg, iv; format: ADME, organism-based
Procedure, shortened: (§2)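 PK in Sprague-Dawley rats (iv solution in DMSO via an indwelling jugular cannula, or oral suspension in aqueous methylcellulose/Methocel) and beagle dogs (iv and oral given crossover, same vehicles). Plasma levels by LC-MS. F from oral versus iv dose-normalized AUC. Average of at least two animals; rat values within 25% of the mean.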

[3] = system: Human immunodeficiency virus; experiment: Antiviral activity against Human immunodeficiency virus expressing wild type reverse transcriptase infected in human MT4 cells by p24 antigen assay in the presence of 50% normal human serum; format: functional; details: Human immunodeficiency virus 1, MT4; read-out: CIC95
Procedure, shortened: (§3)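 MT-4 human T-lymphoid cells in RPMI 1640 with either 10% FBS or 50% NHS; CIC95 taken as the concentration inhibiting virus spread/replication by >95%. Geometric mean of at least two determinations, individual values within 2-fold; SEM given when ≥3 determinations.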

[4] = Plasma clearance in Beagle dog at 2 mg/kg, po and 1 mg/kg, iv; format: ADME, organism-based, Canis lupus familiaris; procedure, shortened: as §2
[5] = Half life in Sprague-Dawley rat at 10 mg/kg, po and 2 mg/kg, iv; format: ADME, organism-based; details: in vivo; procedure, shortened: as §2
[6] = target: Human immunodeficiency virus type 1 reverse transcriptase (Human immunodeficiency virus 1, UniProt Q72547, Y181C); experiment: Inhibition of Human immunodeficiency virus reverse transcriptase Y181C mutant by SPA assay; procedure, shortened: as §1
[7] = Volume of distribution in Sprague-Dawley rat at 10 mg/kg, po and 2 mg/kg, iv; format: ADME, organism-based; details: in vivo; procedure, shortened: as §2
[8] = Bioavailability in Sprague-Dawley rat at 10 mg/kg, po and 2 mg/kg, iv; format: ADME, organism-based; details: in vivo; procedure, shortened: as §2
[9] = system: Human immunodeficiency virus; experiment: Antiviral activity against Human immunodeficiency virus expressing reverse transcriptase Y181C mutant infected in human MT4 cells by p24 antigen assay in the presence of 10% FBS; format: functional; details: Human immunodeficiency virus 1, MT4; read-out: CIC95
Procedure, shortened: (§4)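 Antiviral spread assay in MT-4 human T-lymphoid cells kept in RPMI 1640 with 10% FBS. Value is the CIC95, the concentration inhibiting virus replication by >95%. Reported as the geometric mean of at least two determinations, all within 2-fold of the mean. Cytotoxicity was checked up to the assay upper limit of 8.3 μM.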

[10] = system: Rattus norvegicus; experiment: Dose normalised AUC in Sprague-Dawley rat at 10 mg/kg, po by LC-MS analysis; format: ADME, organism-based; parameters: dose 10 mg/kg, route oral; details: in vivo; procedure, shortened: as §2
[11] = Solubility of the compound in water at pH 2; format: physicochemical
Procedure, shortened: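 Water solubility of the solid compound measured at pH 2 and at pH 7.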

[12] = Half life in Beagle dog at 2 mg/kg, po and 1 mg/kg, iv; format: ADME, organism-based, Canis lupus familiaris; details: in vivo; procedure, shortened: as §2
[13] = Volume of distribution in Beagle dog at 2 mg/kg, po and 1 mg/kg, iv; format: ADME, organism-based, Canis lupus familiaris; details: in vivo; procedure, shortened: as §2
[14] = system: Human immunodeficiency virus; experiment: Antiviral activity against Human immunodeficiency virus expressing reverse transcriptase K103N mutant infected in human MT4 cells by p24 antigen assay in the presence of 10% FBS; format: functional; details: Human immunodeficiency virus 1, MT4; read-out: CIC95; procedure, shortened: as §4
[15] = system: Human immunodeficiency virus; experiment: Antiviral activity against Human immunodeficiency virus expressing wild type reverse transcriptase infected in human MT4 cells by p24 antigen assay in the presence of 10% FBS; format: functional; details: Human immunodeficiency virus 1, MT4; read-out: CIC95; procedure, shortened: as §3
[16] = Inhibition of Human immunodeficiency virus reverse transcriptase by SPA assay
[17] = system: MT4; experiment: Cytotoxicity against human MT4 cells up to 8.3 uM; format: cell-based
Procedure, shortened: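 MT-4 cells in RPMI 1640 with 10% FBS or 50% NHS, run alongside the antiviral CIC95 assay; cytotoxicity checked up to the assay upper limit of 8.3 μM.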

[18] = system: Canis familiaris; experiment: Dose normalised AUC in Beagle dog at 2 mg/kg, po by LC-MS analysis; format: ADME, organism-based, Canis lupus familiaris; parameters: dose 2 mg/kg, route oral; details: in vivo; procedure, shortened: as §2
[19] = system: Human immunodeficiency virus; experiment: Antiviral activity against Human immunodeficiency virus harboring reverse transcriptase L100l/K103N/P225P/H triple mutant assessed as inhibition of viral replication; format: functional, organism-based
Procedure, shortened: (§5)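 Phenosense cell culture assay against a panel of clinically derived RT mutant viruses in the presence of 10% FBS. IC50 is the compound concentration blocking 50% of viral replication. Each value is the average of two determinations.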

[20] = system: Human immunodeficiency virus; experiment: Antiviral activity against Human immunodeficiency virus harboring reverse transcriptase K101E/G190A double mutant assessed as inhibition of viral replication; format: functional, organism-based; procedure, shortened: as §5
[21] = system: Human immunodeficiency virus; experiment: Antiviral activity against Human immunodeficiency virus harboring reverse transcriptase Y181C mutant assessed as inhibition of viral replication; format: functional, organism-based; procedure, shortened: as §5
[22] = system: Human immunodeficiency virus; experiment: Antiviral activity against multidrug-resistant Human immunodeficiency virus assessed as inhibition of viral replication; format: functional, organism-based; procedure, shortened: as §5
[23] = system: Human immunodeficiency virus; experiment: Antiviral activity against Human immunodeficiency virus harboring reverse transcriptase K103N mutant assessed as inhibition of viral replication; format: functional, organism-based; procedure, shortened: as §5
[24] = system: Human immunodeficiency virus; experiment: Antiviral activity against Human immunodeficiency virus harboring reverse transcriptase K103N/Y181C/G190A triple mutant assessed as inhibition of viral replication; format: functional, organism-based; procedure, shortened: as §5
[25] = system: Human immunodeficiency virus; experiment: Antiviral activity against Human immunodeficiency virus harboring reverse transcriptase L100l mutant assessed as inhibition of viral replication; format: functional, organism-based; procedure, shortened: as §5
[26] = system: Human immunodeficiency virus; experiment: Antiviral activity against Human immunodeficiency virus harboring reverse transcriptase G190A mutant assessed as inhibition of viral replication; format: functional, organism-based; procedure, shortened: as §5
[27] = system: Human immunodeficiency virus; experiment: Antiviral activity against Human immunodeficiency virus harboring reverse transcriptase K101E/Y181C/G190A triple mutant assessed as inhibition of viral replication; format: functional, organism-based; procedure, shortened: as §5
[28] = system: Human immunodeficiency virus; experiment: Antiviral activity against Human immunodeficiency virus harboring reverse transcriptase V106A/G190A/F227L triple mutant assessed as inhibition of viral replication; format: functional, organism-based; procedure, shortened: as §5
[29] = system: Human immunodeficiency virus; experiment: Antiviral activity against Human immunodeficiency virus harboring reverse transcriptase Y188L mutant assessed as inhibition of viral replication; format: functional, organism-based; procedure, shortened: as §5
[30] = Bioavailability in Beagle dog at 2 mg/kg, po and 1 mg/kg, iv; format: ADME, organism-based, Canis lupus familiaris; details: in vivo; procedure, shortened: as §2
[31] = system: Human immunodeficiency virus; experiment: Antiviral activity against Human immunodeficiency virus harboring reverse transcriptase K103N/P225H double mutant assessed as inhibition of viral replication; format: functional, organism-based; procedure, shortened: as §5
[32] = system: Human immunodeficiency virus; experiment: Antiviral activity against Human immunodeficiency virus harboring reverse transcriptase G190S mutant assessed as inhibition of viral replication; format: functional, organism-based; procedure, shortened: as §5
[33] = system: Human immunodeficiency virus; experiment: Antiviral activity against wild type Human immunodeficiency virus assessed as inhibition of viral replication; format: functional, organism-based
[34] = Volume of distribution in Beagle dog at 0.125 mg/kg, iv; format: ADME, organism-based, Canis lupus familiaris; parameters: dose 0.125 mg/kg, route intravenous; details: in vivo; procedure, shortened: as §2
[35] = Half life in Beagle dog at 0.125 mg/kg, iv; format: ADME, organism-based, Canis lupus familiaris; parameters: dose 0.125 mg/kg, route intravenous; details: in vivo; procedure, shortened: as §2
[36] = Plasma clearance in Beagle dog at 0.125 mg/kg, iv; format: ADME, organism-based, Canis lupus familiaris; parameters: dose 0.125 mg/kg, route intravenous; procedure, shortened: as §2

| Structure (SMILES) | pKi [1] | clearance [2] [mL/min/kg] | IC95 [3] [nM] | half-life [5] [h] | pKi [6] | Vd [7] [L/kg] | bioavailability [8] [%] | IC95 [9] [nM] | AUC/dose [10] [µM·h] | IC95 [14] [nM] | IC95 [15] [nM] | pKi [16] | Activity [17] | other results |
| --- | --- | --- | --- | --- | --- | --- | --- | --- | --- | --- | --- | --- | --- | --- |
| N#Cc1cc(Cl)cc(Oc2c(Cl)ccc3c2ncn3Cc2n[nH]c3ncccc23)c1 | 8.28 | 25.6 | 390 | 2.4 | 8.48 | 3.3 | 36 | 320 | 0.56 | 66 | 23 | 8.70 | Non-toxic | clearance [4]: 2.2 mL/min/kg; solubility [11]: 10 µg/mL (≈ 23 µM); half-life [12]: 12.8 h; Vd [13]: 0.37 L/kg |
| N#Cc1cc(Cl)cc(Oc2c(Cl)ccc3c2cnn3Cc2n[nH]c3ncccc23)c1 [MK-6186] | 9.24 | 18 | 64 | 7.6 | 9.22 | 10.5 | 76 | 58 | 1.6 | 15 | 11 | 9.47 | Non-toxic | AUC/dose [18]: 2.3 µM·h; inhibition [19]: Active; clearance [4]: 6.1 mL/min/kg; inhibition [20]: Active; inhibition [21]: Active; inhibition [22]: Active; inhibition [23]: Active; inhibition [24]: Active; inhibition [25]: Active; inhibition [26]: Active; inhibition [27]: Active; inhibition [28]: inactive; solubility [11]: < 0.1 µg/mL; inhibition [29]: inactive; half-life [12]: 12.8 h; Vd [13]: 6 L/kg; bioavailability [30]: 48%; inhibition [31]: Active; inhibition [32]: Active; inhibition [33]: Active |
| N#Cc1cc(Cl)cc(Oc2c(Cl)ccc3c2[nH]c(=O)n3Cc2n[nH]c3ncccc23)c1 | < 6.22 |  | > 833 |  | < 6.52 |  |  |  |  |  | > 833 | < 6.52 | Non-toxic |  |
| N#Cc1cc(Cl)cc(Oc2c(Cl)ccc3c2c(Cl)nn3Cc2n[nH]c3ncccc23)c1 | 7.55 |  | > 5000 |  | 7.38 |  |  | > 2000 |  | > 2000 | > 500 | 7.34 | Non-toxic |  |
| N#Cc1cc(Cl)cc(Oc2cc(NCc3n[nH]c4ncccc34)c(N)cc2Cl)c1 | 8.42 |  |  |  | 8.48 |  |  |  |  | 40 | 24 | 8.64 | Non-toxic |  |
| N#Cc1cc(Cl)cc(Oc2cc3c(cc2Cl)nnn3Cc2n[nH]c3ncccc23)c1 | < 6.52 |  |  |  | < 6.05 |  |  |  |  |  | > 833 | < 6.52 | Non-toxic |  |
| N#Cc1cc(Cl)cc(Oc2cc3c(cc2Cl)ncn3Cc2n[nH]c3ncccc23)c1 | < 7.00 |  |  |  | < 7.00 |  |  |  |  | 732 | 693 | 6.94 | Non-toxic |  |
| N#Cc1cc(Cl)cc(Oc2c(Cl)ccc3c2nnn3Cc2n[nH]c3ncccc23)c1 | 9.37 | 14 | 23 | 4.8 | 9.36 | 5.5 | 7.3 | 18 | 0.18 | 3.8 | 4.3 | 9.62 | Non-toxic | AUC/dose [18]: 0.45 µM·h; inhibition [19]: Active; clearance [4]: 1.6 mL/min/kg; inhibition [20]: Active; inhibition [21]: Active; inhibition [22]: Active; inhibition [23]: Active; inhibition [24]: Active; inhibition [25]: Active; inhibition [26]: Active; inhibition [27]: Active; inhibition [28]: inactive; solubility [11]: < 0.1 µg/mL; inhibition [29]: inactive; half-life [12]: 11.3 h; Vd [13]: 1.3 L/kg; bioavailability [30]: 9.5%; inhibition [31]: Active; inhibition [32]: Active; inhibition [33]: Active |
| NCc1cc(Cl)cc(Oc2c(Cl)ccc3c2nnn3Cc2n[nH]c3ncccc23)c1Cl |  |  | 281 |  |  |  |  | 418 |  | 232 | 57 |  | Non-toxic |  |
| Cc1nc2c(Oc3cc(Cl)cc(C#N)c3)c(Cl)ccc2n1Cc1n[nH]c2ncccc12 | < 6.22 |  | > 833 |  | < 6.52 |  |  |  |  |  | > 833 | < 6.52 | Non-toxic |  |
| N#Cc1cc(Cl)cc(Oc2c(Cl)ccc3c2nnn3Cc2n[nH]c3nc(N)ccc23)c1 | 9.03 | 11.9 | 36 | 4.7 | 8.92 | 4.4 | < 1 | 37 | 0.02 | 5.8 | 3 | 8.96 | Non-toxic | Vd [34]: 0.65 L/kg; half-life [35]: 12.8 h; clearance [36]: 2.2 mL/min/kg |
